Compound activity deposited in PubChem BioAssay by several laboratories.
Beta2AR agonist: human beta-2 adrenergic receptor agonism by FAP. P07550. response, % (test concentration not listed). 340,000 tested, 0.43% active. Am2.2-beta2AR cells, FAP receptor internalization, flow cytometry. AID 504454;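 active means response above a set limit, near 3 SD of response in nonfluorescent compounds, cut at about 42% in these data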
GRK2 aptamer HTS: blocks RNA aptamer binding to human GRK2 | P25098 | inhibition of aptamer binding, % at 10 µM | AID 488847 | bead flow cytometry, FAM-aptamer displacement from GRK2 | 330,000 tested, 0.59% active;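 active means inhibition of aptamer binding above 40%, roughly 3 SD of noise, on plates passing a quality check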;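 further: median bead fluorescence of bound FAM aptamer so fluorescent compounds give negative values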
Target sequence (P25098 whole entry, looked up): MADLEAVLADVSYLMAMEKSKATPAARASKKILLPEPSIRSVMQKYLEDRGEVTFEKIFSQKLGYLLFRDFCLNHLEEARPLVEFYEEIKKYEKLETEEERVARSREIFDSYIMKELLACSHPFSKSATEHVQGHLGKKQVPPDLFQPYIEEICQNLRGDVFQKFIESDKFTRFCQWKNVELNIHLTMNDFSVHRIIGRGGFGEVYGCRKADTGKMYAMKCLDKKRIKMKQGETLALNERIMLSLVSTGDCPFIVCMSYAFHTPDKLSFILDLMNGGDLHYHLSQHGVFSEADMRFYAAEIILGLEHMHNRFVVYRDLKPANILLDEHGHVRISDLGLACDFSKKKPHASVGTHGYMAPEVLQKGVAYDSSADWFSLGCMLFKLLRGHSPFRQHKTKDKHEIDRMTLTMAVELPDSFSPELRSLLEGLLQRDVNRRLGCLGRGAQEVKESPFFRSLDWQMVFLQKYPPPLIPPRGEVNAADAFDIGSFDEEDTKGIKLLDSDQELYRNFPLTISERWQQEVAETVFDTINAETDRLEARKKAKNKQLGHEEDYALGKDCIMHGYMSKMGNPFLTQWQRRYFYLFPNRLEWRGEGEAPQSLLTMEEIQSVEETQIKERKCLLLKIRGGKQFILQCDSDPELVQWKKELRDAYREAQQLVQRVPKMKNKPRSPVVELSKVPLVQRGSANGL
ABHD5-PLIN5 inh: blocks binding of human ABHD5 to perilipin-5; 360,000 tested, 0.78% active; Q00G26+Q8WTS1; Split G. princeps luciferase complementation, luminescence, 4 h; inhibition, % at 4 µM;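 active means inhibition above the mean inhibition across every tested compound plus 3 SD, cut at about 22% in these data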;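 further: 0% = DMSO only wells and the 100% control is not disclosed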
SENP1 FRET inh: blocks the human SENP1 SUMO protease catalytic domain; recombinant SENP1 catalytic domain, CyPet-SUMO1-YPet FRET cleavage; inhibition, % at 10 µM; 360,000 tested, 0.21% active; AID 624204;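 active means inhibition at least 30% at 10 µM, raw YFP signal under a set limit, fluorescence ratio 0.5 to 1.5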;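 further: 0% = enzyme with DMSO and 100% = no enzyme wells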
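Assay system: hSENP1 catalytic domain, recombinant. Amount: SENP1 enzyme, 20 pM final. Schedule: 50 min reaction, RT, dark. Technique: FRET, CFP and YFP emission. Control set: no-enzyme wells low, DMSO-plus-enzyme wells high control.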
NadD block: blocks S. aureus nicotinate mononucleotide adenylyltransferase. purified NadD enzyme, colorimetric absorbance read-out. inhibition, % at 20 µM. 360,000 tested, 0.78% active. AID 602399; in the data active means inhibition above about 26%
GRK2 CP1: human GRK2 inhibition confirmation, cherry pick 1. AID 504451. bead-bound GRK2, FAM-aptamer displacement, flow cytometry. aptamer displacement, % at 10 µM. shares compounds with GRK2 aptamer HTS. 2,000 tested, 4% active;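 active means aptamer displacement above 40%, near three times the noise of non-fluorescent compounds, on plates passing quality checks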;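 further: negative values mostly reflect intrinsic compound fluorescence rather than true enhancement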
Aptamer quench SP: aptamer fluorescence quenching in GRK2 counter-screen | Carboxyfluorescein RNA aptamer on beads, flow cytometry quenching; hits give low values | AID 504580 | shares compounds with GRK2 aptamer HTS | fluorescence response (% of DMSO), % at 10 µM | 2,000 tested, under 10 active;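 active means compounds that quench the bead-bound fluorescent RNA probe, cutting fluorescence to under half of the solvent control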;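 further: counterscreen run without GRK2 so only probe quenching by compound is measured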
GRK2 confirm 2: confirmation of human GRK2 inhibitors binding RNA aptamer site; shares compounds with GRK2 aptamer HTS; bead-bound GRK2, FAM-aptamer displacement, flow cytometry; inhibition of aptamer binding, % at 10 µM; 360 tested, under 10 active; AID 504782;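 active means inhibition of aptamer binding above 40%, about triple the noise seen with nonglowing compounds, on plates passing quality control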;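 further: negative values mostly come from compounds that fluoresce themselves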
FAM quench CP2: aptamer fluorescence quenching in GRK2 counter-screen. shares compounds with GRK2 aptamer HTS. carboxyfluorescein RNA aptamer beads, flow cytometry quenching; hits give low values. fluorescence response vs DMSO, % at 10 µM. 360 tested, under 10 active. AID 588494;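 active means response vs DMSO under 50%, meaning signal dropped by over half, treated as fluorescence quencher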;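 further: labelled aptamer on streptavidin beads without GRK2 as a quench counter-screen; 100% = bead fluorescence of DMSO wells and lower means quenching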
* hit, by the source's call; nt = no result given. Shown are actives, neighbours in structure and some others; about 2.5% of the full set was active somewhere.

SMILES | Beta2AR agonist | GRK2 aptamer HTS | ABHD5-PLIN5 inh | SENP1 FRET inh | NadD block | GRK2 CP1 | Aptamer quench SP | others
Cc1ccccc1N1CCN(C(=O)NCc2cccc(Cl)c2)CC1 | 2 | 0 | 4 | 2 | -3 | nt | nt
COc1ccc(C(=O)C=Cc2ccc3c(c2)OCO3)cc1OC | nt | nt | 1 | -30 | -5 | nt | nt
O=C(COc1ccc(Cl)cc1Cl)Nc1cccc(-c2ccc(N3CCOCC3)nn2)c1 | 6 | nt | -7 | 0 | 12 | -2 | 93
OC(CN1CCCCC1)c1ccc2c3c(cccc13)CC2 (centres undefined) | 0 | nt | 4 | 1 | -6 | nt | nt
O=C(NCc1ccccn1)C1CCN(Cc2cnn(-c3ccccc3)c2-n2cccc2)CC1 | 3 | 0 | -1 | 0 | 9 | 2 | 95
Cc1c(NC(=O)c2ccc(S(=O)(=O)N(C)C)cc2)cccc1-n1cnnn1 | 1 | 94* | 1 | -1 | 0 | -3 | 98
O=C1NC(=S)S/C1=C\c1ccc(SCc2ccccc2)o1 | 5 | 46* | -1 | -6 | 9 | 21 | 97
COc1ccc(NC(=O)CCNC(=O)c2ccccc2Cl)cc1S(=O)(=O)N1CCCCC1 | nt | nt | -3 | 2 | 4 | nt | nt
CCc1ccc(NC(=O)CSc2nc3ccccc3nc2N2CCCCC2)cc1 | nt | 69* | -2 | -7 | 2 | -2 | 92
COC(=O)C(NC(=O)c1ccco1)(Nc1nc(C2CC2)cs1)C(F)(F)F (centres undefined) | -99 | 90* | 7 | 4 | 0 | -4 | 102
O=C(CSc1nc2ccccc2[nH]1)N1CCN(S(=O)(=O)c2ccc(Cl)cc2)CC1 | -11 | 45* | 5 | 0 | 6 | 2 | 96
CC(C)[C@@H](CO)N(C)S(=O)(=O)c1ccccc1Br | 1 | 0 | 0 | 2 | -5 | nt | nt
Cc1cccc2c1cnn2C(=O)CCC(=O)N1CCC(C)CC1 | 4 | 70* | 3 | 0 | -6 | -2 | 95
CCNC(=O)N1CCN(C(=O)NCC)CC1 | -2 | 0 | -5 | 1 | -1 | nt | nt
OCc1nc2ccccc2n1CCOc1ccccc1 | 2 | 0 | -6 | -1 | -2 | nt | nt
O=C(COc1cccnc1[N+](=O)[O-])N1CCc2ccccc21 | -1 | 0 | -1 | 3 | -2 | nt | nt
O=C(NC(=S)NN1CCOCC1)c1cc(Br)ccc1Cl | -4 | 3 | -6 | 1 | -2 | nt | nt
O=C(NCCCN1CCN(c2cccc(Cl)c2)CC1)C1(S(=O)(=O)c2ccc(Cl)cc2)CC1 | -3 | 28 | 11 | 0 | -6 | -19 | 88
O=C(C[n+]1cccc(CO)c1)Nc1nc2ccccc2s1 | 1 | 42* | 1 | -2 | -2 | 3 | 101
CCn1c(NC(C)=O)c(-c2ccccc2Cl)c(=O)c2ccccc21 | 7 | 2 | -9 | 0 | -4 | nt | nt
CCc1cccc2c(C(=O)CSc3nncn3-c3ccc(OC)cc3)c[nH]c12 | 9 | 0 | 2 | -2 | 7 | nt | nt
CC(C)OC(=O)N(C)C[C@H]1OCc2cn(nn2)CCCC(=O)N([C@H](C)CO)C[C@@H]1C | nt | nt | 3 | -1 | -1 | nt | nt
CSc1ncc(Cl)c(C(=O)Nc2ccc(C)c(C)c2)n1 | -10 | 0 | 0 | 1 | -13 | nt | nt
CC(c1nc2ccccc2c(=O)[nH]1)N1CCN(C)CC1 (centres undefined) | -3 | 0 | -4 | 1 | 0 | nt | nt | GRK2 confirm 2=3;FAM quench CP2=104
Cc1ccc(SCc2c(C(=O)N/N=C/c3ccc4c(c3)OCO4)nnn2-c2nonc2N)cc1 | -5 | 51* | -6 | -1 | 16 | -3 | 96
O=c1c2cc([N+](=O)[O-])ccc2nc2n1CCCC2 | 15 | 64* | 4 | 5 | 1 | 1 | 99
CN1Cc2sc(N)c(C#N)c2CC1(C)C | -19 | 52* | -9 | -15 | 1 | 3 | 97
